# Results reported in PubChem BioAssay.
# Activity calls are given as the source filed them.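 Rule for the calls, unless noted: active = viability at or below 10% of carrier control in both of two separate runs; inconclusive = viability at or below 10% in only one of the two runs; inactive = the rest.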
# Legend:
# [1] = Her2 expression decrease, cell viability multiplex – SKBR3 breast tumor cells, AlphaScreen, ATP viability, primary screen (AID 461;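 active = Her2 level under about 52% in both replicate screens, with viability over 70% of control, limit read from the data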;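 for Her2 level: lower value means less Her2 protein in the cells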;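 for viability: percent of carrier control wells set as 100% viability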); details: SKBR3 Her2 protein level, 18-24 h, measured here: SKBR3 viability, ATP luminescence, at 10 µM
# [2] = molecular target: Receptor tyrosine-protein kinase erbB-2 (Homo sapiens) (UniProt P04626); assay: as above; details: 18-24 h, at 10 µM, stronger effect = lower value
# [3] = reduced viability of SK-BR-3 breast cancer cells – cell-based, 24 h, human, pilot screen (AID 572); details: SK-BR-3 viability, CellTiter-Glo luminescence, at 10 µM, stronger effect = lower value;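 note: compound exposure lasted between 18 and 24 h rather than exactly 24 h; 100% = carrier-treated control wells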
# [4] = HUVEC growth inhibition – cell-based, human, primary screen (AID 575;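 active = viability at or below 30% in both replicate assays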;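 note: 100% = median of untreated cell wells with 0.1% DMSO on each plate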); details: HUVEC proliferation, CellTiter-Glo luminescence, 72 h; at 10 µM; stronger effect = lower value
# Procedure, shortened: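 system = HUVEC primary cells | amount = 1250 cells/well | buffer or medium = supplemented EBM, 2% fetal bovine serum | dosing = single-point 10 µM, DMSO 0.1% final | times = 72 h compound incubation | detection = CTG luminescence | read-out = % viability relative to median vehicle-well signal on each plate | control set = vehicle and MePR control wells | format = collagen-coated 384-well format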
# [5] = H69AR cell proliferation blockers – human, duplicate replicates, primary screen (AID 580;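 active = viability at or under a set limit in both replicates, limit being median viability minus 3 SD, cut at about 48% in these data, passing the limit was not always enough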;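 note: 100% = mean luminescence of untreated wells and 0% = no signal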); details: H69AR lung tumor cells viability, ATP luminescence, 72 h; at 10 µM; stronger effect = lower value
# [6] = MRP1 drug-resistance reversers in H69AR cells – cell-based, doxorubicin co-treatment, pilot screen (AID 601;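 active = viability loss from added drug above about 55%, and viability with drug at most 40%, in both replicates, limit read from the data, passing the limit was not always enough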); details: CellTiter-Glo, 72 h, at 10 µM; for differential viability (reversal): stronger effect = higher value
# [7] = yeast transport mutant growth inhibition pilot in 384-well plates, post-Golgi transport modulator project (AID 636; in the data active = inhibition above about 31%); details: absorbance 615 nm, about 18 h, stronger effect = higher value
# [8] = growth suppression of yeast trafficking mutant, preliminary HTS, modulators of trafficking downstream of Golgi apparatus project, 1536-format plate, OD 615 nm (AID 637; in the data active = inhibition above about 30%); details: yeast transport mutant growth, absorbance 615 nm, 18 h; stronger effect = higher value
# [9] = H69AR cells + 2 uM doxorubicin, measured here: viability with 2 uM doxorubicin, stronger effect = lower value
# [10] = H69AR cells, compound alone cytotoxicity
# Chain of Receptor tyrosine-protein kinase erbB-2 (Homo sapiens) (P04626 whole entry, looked up): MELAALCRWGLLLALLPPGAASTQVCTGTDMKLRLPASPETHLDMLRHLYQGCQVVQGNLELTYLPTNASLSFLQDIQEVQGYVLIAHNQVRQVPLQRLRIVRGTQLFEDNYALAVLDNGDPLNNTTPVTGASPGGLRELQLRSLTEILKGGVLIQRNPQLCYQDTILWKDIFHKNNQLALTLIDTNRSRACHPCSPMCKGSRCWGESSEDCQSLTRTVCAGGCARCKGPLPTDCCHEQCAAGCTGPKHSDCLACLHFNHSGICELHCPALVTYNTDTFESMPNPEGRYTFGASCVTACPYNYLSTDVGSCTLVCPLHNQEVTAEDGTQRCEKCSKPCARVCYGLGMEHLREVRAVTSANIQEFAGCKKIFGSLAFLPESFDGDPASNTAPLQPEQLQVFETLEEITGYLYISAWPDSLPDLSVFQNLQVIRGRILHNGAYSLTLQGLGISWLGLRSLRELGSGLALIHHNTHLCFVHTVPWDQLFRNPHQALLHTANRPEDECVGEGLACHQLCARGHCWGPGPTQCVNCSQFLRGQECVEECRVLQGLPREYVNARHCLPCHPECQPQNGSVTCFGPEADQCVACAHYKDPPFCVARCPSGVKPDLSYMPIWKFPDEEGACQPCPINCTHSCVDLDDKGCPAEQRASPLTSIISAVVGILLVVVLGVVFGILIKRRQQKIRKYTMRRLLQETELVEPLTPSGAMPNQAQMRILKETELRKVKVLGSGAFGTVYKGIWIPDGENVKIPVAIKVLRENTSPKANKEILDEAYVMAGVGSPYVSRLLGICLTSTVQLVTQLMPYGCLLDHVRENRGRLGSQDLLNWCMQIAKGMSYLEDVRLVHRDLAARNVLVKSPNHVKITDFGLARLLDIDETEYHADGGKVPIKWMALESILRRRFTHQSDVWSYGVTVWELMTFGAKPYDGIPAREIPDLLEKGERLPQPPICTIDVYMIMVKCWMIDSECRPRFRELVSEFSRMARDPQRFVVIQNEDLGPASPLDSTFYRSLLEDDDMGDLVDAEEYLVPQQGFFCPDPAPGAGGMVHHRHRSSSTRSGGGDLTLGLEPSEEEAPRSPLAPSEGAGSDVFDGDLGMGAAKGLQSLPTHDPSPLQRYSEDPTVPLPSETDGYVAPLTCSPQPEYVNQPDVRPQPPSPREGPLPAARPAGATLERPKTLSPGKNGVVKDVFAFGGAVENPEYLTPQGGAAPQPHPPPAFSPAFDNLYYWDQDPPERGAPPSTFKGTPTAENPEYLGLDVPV
Structure (SMILES),viability [1] [%],Her2 level [2],viability [3],viability [4],viability [5],differential viability (reversal) ([6]; H69AR cells + 2 uM doxorubicin),"viability [6, 9] [%]","viability [6, 10] [%]",inhibition [7],inhibition [8]
CCSc1nc2c(c(=O)n(C)c(=O)n2C)n1Cc1ccc(Cl)cc1,70.5,71% (inactive),70.5% (inactive),63.2% (inactive),83% (inactive),-4.85% (inactive),87.9,83,-0.92% (inactive),2.36% (inactive)
COc1ccc(OC)c(-n2nnnc2SCC(=O)NCc2ccc3c(c2)OCO3)c1,98.5,88% (inactive),98.5% (inactive),84.4% (inactive),93.9% (inactive),-1.01% (inactive),94.9,93.9,-5.87% (inactive),5.57% (inactive)
CSC(=O)CC(=O)NC(=O)c1ccccc1,102,97% (inactive),102% (inactive),108% (inactive),97.9% (inactive),-5.79% (inactive),104,97.9,-1.05% (inactive),5.74% (inactive)
O=C(Nc1ccc(S(=O)(=O)N2CCc3ccccc32)cc1)c1ccc2c(c1)OCO2,77,75.5% (inactive),77% (inactive),76.7% (inactive),103% (inactive),2.24% (inactive),100,103,3.51% (inactive),-8.73% (inactive)
O=C(CSc1nnc(-c2cccs2)o1)NCC1CN(Cc2ccccc2)CCO1 (stereo not given),99.5,90.5% (inactive),99.5% (inactive),106% (inactive),85.1% (inactive),-13.7% (inactive),98.8,85.1,-1.69% (inactive),-1.9% (inactive)
Cc1cc(C)c2cc(CN(CC3CCCO3)C(=O)NC3CCCCC3)c(=O)[nH]c2c1 (stereo not given),78.5,89.5% (inactive),78.5% (inactive),92% (inactive),73.4% (inactive),-2.42% (inactive),75.8,73.4,-0.13% (inactive),15.8% (inactive)
COc1ccc(CCn2c(N)c(C#N)c3nc4ccccc4nc32)cc1OC,64,82.5% (inactive),64% (inactive),94.3% (inactive),90.4% (inactive),0.84% (inactive),89.6,90.4,-1.45% (inactive),7.87% (inactive)
Cc1ccc(N(Cc2ccco2)C(=O)c2cccc(S(=O)(=O)N(C)C)c2)cc1,97.5,104% (inactive),97.5% (inactive),88.4% (inactive),96.7% (inactive),-2.84% (inactive),99.6,96.7,0.53% (inactive),-1% (inactive)
COCc1nnc(NS(=O)(=O)c2ccc(Br)cc2)s1,99.5,92% (inactive),99.5% (inactive),108% (inactive),91.3% (inactive),-4.46% (inactive),95.8,91.3,-5.2% (inactive),-1.75% (inactive)
COc1cccc(CN=CC2=C(O)CC(C)(C)CC2=O)c1OC,106,114% (inactive),106% (inactive),101% (inactive),100% (inactive),-0.91% (inactive),101,100,-1.69% (inactive),-7.54% (inactive)
Cc1onc(-c2ccccc2)c1C(=O)N1CCOCC1,110,87% (inactive),110% (inactive),99.3% (inactive),107% (inactive),12.6% (inactive),94.4,107,-3.42% (inactive),-2.83% (inactive)
c1cc2c(cc1C1=Nn3c(nnc3C3CCCCC3)SC1)OCO2,133,108% (inactive),133% (inactive),64.8% (inactive),9.93% (active),-67.4% (inactive),77.3,9.93,-1.84% (inactive),3.06% (inactive)
COc1ccc(N2CCN(C(=O)CSc3ccccc3N)CC2)cc1,85.5,88% (inactive),85.5% (inactive),88.2% (inactive),94.9% (inactive),-2.63% (inactive),97.5,94.9,0% (inactive),-0.55% (inactive)
COc1ccc(NC(=O)c2oc3ccc(S(=O)(=O)N4CCC5(CC4)OCCO5)cc3c2C)cc1,87.5,90.5% (inactive),87.5% (inactive),39.4% (inactive),37.5% (active),-5.32% (inactive),42.8,37.5,1.17% (inactive),-14.8% (inactive)
COCCN(C(=O)CNC(=O)c1ccco1)C(C(=O)NC1CCCCC1)c1cccc(OC)c1 (stereo not given),96,103% (inactive),96% (inactive),88.1% (inactive),102% (inactive),12.6% (inactive),89.6,102,-1.3% (inactive),-1.17% (inactive)
O=C1c2cccnc2C(O)N1Cc1ccc(F)cc1 (stereo not given),104,88% (inactive),104% (inactive),88.8% (inactive),102% (inactive),3.87% (inactive),97.7,102,-4.53% (inactive),2.95% (inactive)
COc1ccccc1-n1c(SCC(=O)Nc2ccc3c(c2)OCO3)nc2c(c1=O)SCC2,82.5,112% (inactive),82.5% (inactive),85% (inactive),87.4% (inactive),0.71% (inactive),86.7,87.4,-0.55% (inactive),23.5% (inactive)
COC(=O)c1ccc(Oc2nc(NC(C)C)nc(N(C)C)n2)cc1,102,91.5% (inactive),102% (inactive),97.2% (inactive),89.5% (inactive),-7.6% (inactive),97.1,89.5,-5.14% (inactive),-2.46% (inactive)
CCCOc1ccccc1NC(=O)c1ccc(N)cc1,95,84% (inactive),95% (inactive),100% (inactive),98.2% (inactive),7.58% (inactive),90.6,98.2,-5.53% (inactive),-2.17% (inactive)
Cc1c(NC(=O)c2coc(=O)c(Br)c2)c(=O)n(-c2ccccc2)n1C,85,27.5% (active),85% (inactive),72.9% (inactive),1.47% (active),-0.165% (inactive),1.64,1.47,-4.55% (inactive),-4.92% (inactive)
CCOc1ccc(CCNC(=O)CCc2nc(-c3ccc(OC)cc3)no2)cc1OCC,86.5,104% (inactive),86.5% (inactive),81.9% (inactive),94.3% (inactive),-5.12% (inactive),99.4,94.3,-1.05% (inactive),3.17% (inactive)
O=C(COc1ccc2c(c1)OCO2)NC12CC3CC(CC(C3)C1)C2,89.5,93% (inactive),89.5% (inactive),75.2% (inactive),80.8% (inactive),-5.25% (inactive),86,80.8,-5.07% (inactive),-6.07% (inactive)
COc1ccccc1C(=O)N1CCN(CCc2ccccc2)CC1,102,124% (inactive),102% (inactive),88.2% (inactive),103% (inactive),3.95% (inactive),99.2,103,0% (inactive),-4.17% (inactive)
O=S(CC(O)COCc1ccc(Cl)cc1)c1ccccn1 (stereo not given),100,90.5% (inactive),100% (inactive),111% (inactive),93% (inactive),1.46% (inactive),91.5,93,-1.95% (inactive),-3.93% (inactive)
COc1ccccc1N1CCN(C/C(O)=C(\C#N)c2nc(-c3ccccc3)cs2)CC1,94,108% (inactive),94% (inactive),84.1% (inactive),90.8% (inactive),-6.43% (inactive),97.2,90.8,0.55% (inactive),12.5% (inactive)
CC(C)(C)c1ccc(O)c(N)c1,86,93.5% (inactive),86% (inactive),106% (inactive),94.2% (inactive),-0.85% (inactive),95.1,94.2,-5.21% (inactive),-3.33% (inactive)
CCOc1ccccc1C(=O)NCC(=O)OCC(=O)N1C(C)CCCC1C (stereo not given),98.5,89% (inactive),98.5% (inactive),102% (inactive),103% (inactive),9.78% (inactive),93.4,103,-3.77% (inactive),-3.02% (inactive)
Cn1c(NCc2cccc(Br)c2)nc2ccccc21,87,86.5% (inactive),87% (inactive),83.7% (inactive),81.1% (inactive),7.16% (inactive),73.9,81.1,-4.27% (inactive),-3.87% (inactive)
CC1CCCN(C(=O)CN2CCN(C(=O)c3ccco3)CC2)C1 (stereo not given),95.5,89.5% (inactive),95.5% (inactive),91.2% (inactive),93.2% (inactive),11.7% (inactive),81.6,93.2,-4.13% (inactive),-1.8% (inactive)
